Experimental data: ChEMBL document CHEMBL1141147, “Development of dual-acting benzofurans for thromboxane A2 receptor antagonist and prostacyclin receptor agonist: synthesis, structure-activity relationship, and evaluation of benzofuran derivatives” (J Med Chem, 2005)

What was measured:
Prostacyclin receptor = Prostacyclin receptor (Homo sapiens, UniProt P43119); experiment: Inhibition of [3H]APS-314d binding to prostacyclin receptors (IP) of human platelet membrane
Method in brief: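 Human platelet membranes (10 μg protein; freeze-thawed washed platelets, 40000g pellet) in 50 mM Tris, 5 mM MgCl₂, pH 7.4 were incubated with [³H]APS-314d sodium and compound for 60 min at 4 °C. Bound ligand was separated by GF/C filtration and counted by liquid scintillation. Nonspecific binding was set with 10 μM APS-314d sodium. Ki was derived from IC50 via the Cheng–Prusoff form.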

Thromboxane A2 receptor = target: T1, Thromboxane A2 receptor (Homo sapiens, UniProt P21731); experiment: Inhibition of [3H]SQ-29,548 binding to thromboxane A2 receptors (TP) of human platelet membrane
T1 sequence (P21731 whole entry): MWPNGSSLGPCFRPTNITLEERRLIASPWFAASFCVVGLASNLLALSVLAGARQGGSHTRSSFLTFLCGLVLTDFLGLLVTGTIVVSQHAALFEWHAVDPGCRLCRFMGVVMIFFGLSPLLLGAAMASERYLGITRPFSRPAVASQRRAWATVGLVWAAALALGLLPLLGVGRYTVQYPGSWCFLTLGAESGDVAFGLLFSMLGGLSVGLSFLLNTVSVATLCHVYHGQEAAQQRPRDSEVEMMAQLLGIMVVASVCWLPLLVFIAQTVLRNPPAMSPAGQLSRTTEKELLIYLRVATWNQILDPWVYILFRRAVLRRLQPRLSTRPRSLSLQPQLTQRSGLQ
Method in brief: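 Washed human platelets from citrated, indomethacin-treated blood were freeze-thawed three times. Membranes were pelleted at 40000g and used at 10 μg protein in 50 mM Tris, 5 mM MgCl₂, pH 7.4. They were incubated with [³H]SQ-29548 and compound for 30 min at 25 °C, then filtered on GF/C and counted by scintillation. Nonspecific binding was set with 10 μM SQ-29548. Ki = IC50/(1 + L/Kd).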

Homo sapiens [1] = organism: Homo sapiens; experiment: Inhibition of U-46,619 (2 uM) induced platelet aggregation in human platelet rich plasma; format: functional, organism-based
Method in brief: (§1)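 Human volunteer blood was citrated 9:1 with 3.8% sodium citrate and spun at 90–140g for 10 min at room temperature to give PRP; platelet-poor plasma came from a 1400g spin and set 100% aggregation. PRP was preincubated 1 min with compound at various concentrations, then stimulated. Light transmission was recorded for 5 min. Percent inhibition was taken against vehicle, N = 3; IC50 is 50% inhibition.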

Homo sapiens [2] = organism: Homo sapiens; experiment: Inhibition of ADP (5 uM) induced platelet aggregation in human platelet rich plasma; format: functional, organism-based; method in brief: as §1
Homo sapiens [3] = organism: Homo sapiens; experiment: Inhibition of U-46,619 (4 uM) induced platelet aggregation in human platelet rich plasma; format: functional, organism-based
Monkey [4] = experiment: Ex vivo inhibition of platelet aggregation induced by ADP (5 uM) in cynomolgus monkey platelet rich plasma; format: functional, organism-based; conditions: Cercopithecidae
Monkey [5] = experiment: Ex vivo inhibition of platelet aggregation induced by ADP (10 uM) in cynomolgus monkey platelet rich plasma; conditions: Cercopithecidae

Sequence of Prostacyclin receptor (P43119 whole entry): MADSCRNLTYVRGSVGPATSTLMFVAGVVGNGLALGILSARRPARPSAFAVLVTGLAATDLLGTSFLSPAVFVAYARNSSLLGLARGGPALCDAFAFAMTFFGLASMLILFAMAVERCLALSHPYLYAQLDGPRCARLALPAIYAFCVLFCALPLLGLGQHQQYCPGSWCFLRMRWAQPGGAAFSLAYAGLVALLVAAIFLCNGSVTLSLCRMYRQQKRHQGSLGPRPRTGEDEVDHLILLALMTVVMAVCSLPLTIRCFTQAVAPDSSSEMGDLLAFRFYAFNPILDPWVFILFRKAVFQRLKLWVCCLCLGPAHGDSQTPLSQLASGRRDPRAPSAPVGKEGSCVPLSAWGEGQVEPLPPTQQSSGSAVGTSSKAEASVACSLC

Row | SMILES | Ki (Prostacyclin receptor) [nM] | Ki (Thromboxane A2 receptor) [nM] | IC50 (Homo sapiens [1]) [nM] | IC50 (Homo sapiens [2]; Homo sapiens, Plasma) [nM] | IC50 (Homo sapiens [3]) [nM] | IC50 (Homo sapiens [2]) [nM] | IC50 (Monkey [4]) [nM] | IC50 (Monkey [5]) [nM]
1 | O=C(O)COc1cccc2c(CSCC(c3ccccc3)c3ccccc3)coc12 | 680 | 2500 | 17300 | 19900 | – | – | – | –
2 | O=C(O)COc1cccc2c(CCCSC(c3ccccc3)c3ccccc3)coc12 | 270 | 3100 | 1600 | 1900 | – | – | – | –
3 | O=C(O)COc1cccc2c(CCSC(c3ccccc3)c3ccccc3)coc12 | – | 310 | 560 | 5900 | – | – | – | –
4 | O=C(O)COc1cccc2c1CCC=C2CCO/N=C(\c1ccccc1)c1cccnc1 | – | – | – | 170 | 170 | – | – | –
5 | O=C(O)COc1cccc2c(CCCSCC(c3ccccc3)c3ccccc3)coc12 | 400 | > 15000 | 1400 | 1700 | – | – | – | –
6 | O=C(O)COc1cccc2c(CSCCC(c3ccccc3)c3ccccc3)coc12 | 580 | 3100 | 10000 | 12800 | – | – | – | –
7 | CCC(SCCc1c(CO)oc2c(OCC(=O)O)cccc12)(c1ccccc1)c1ccccc1 | 3400 | 180 | 3800 | 56000 | – | – | – | –
8 | CC(SCCc1c(CO)oc2c(OCC(=O)O)cccc12)(c1ccccc1)c1ccccc1 [listing 1 of 2 here] | 530 | 4.5 | 170 | – | – | 2200 | – | –
9 | CC(c1ccccc1)(c1ccccc1)S(=O)(=O)CCc1c(CO)oc2c(OCC(=O)O)cccc12 | 1900 | 4.3 | 310 | 3000 | – | – | – | –
10 | O=C(O)COc1cccc2c(CCSC(c3ccccc3)c3ccccc3)c(CO)oc12 | 750 | 88 | 460 | 3300 | – | – | – | –
11 | O=C(O)COc1cccc2c(CCSCCC(c3ccccc3)c3ccccc3)coc12 | 560 | > 10000 | 5400 | 5200 | – | – | – | –
12 | CC(SCCc1c(CCCO)oc2c(OCC(=O)O)cccc12)(c1ccccc1)c1ccccc1 | 5800 | 72 | 2900 | 9000 | – | – | – | –
13 | CC(SCCc1coc2c(OCC(=O)O)cccc12)(c1ccccc1)c1ccccc1 | 570 | 26 | 580 | 8100 | – | – | – | –
14 | O=C(O)COc1cccc2c(CCSC(c3ccccc3)(c3ccccc3)C(F)(F)F)c(CO)oc12 | 760 | 150 | 520 | 1500 | – | – | – | –
15 | CCCC(SCCc1c(CO)oc2c(OCC(=O)O)cccc12)(c1ccccc1)c1ccccc1 | > 2300 | > 5900 | 56000 | > 100000 | – | – | – | –
16 | O=C(O)COc1cccc2c(CCCSCCC(c3ccccc3)c3ccccc3)coc12 | 2900 | > 15000 | > 100000 | > 100000 | – | – | – | –
17 | O=C(O)COc1cccc2c(CSC(c3ccccc3)c3ccccc3)coc12 | 4700 | 5100 | > 100000 | > 100000 | – | – | – | –
18 | CC(SCCc1c(CCO)oc2c(OCC(=O)O)cccc12)(c1ccccc1)c1ccccc1 | 210 | 78 | 540 | 710 | – | – | – | –
19 | O=C(O)CCC/C=C\C[C@@H]1[C@H](CNNC(=O)Nc2ccccc2)[C@H]2CC[C@H]1O2 | – | – | – | > 10000 | 21 | – | – | –
20 | O=C(O)COc1cccc2c(CCSCC(c3ccccc3)c3ccccc3)coc12 | 80 | 3100 | 510 | 730 | – | – | – | –
21 | CC(SCCc1c(CO)oc2c(OCC(=O)O)cccc12)(c1ccccc1)c1ccccc1 [listing 2 of 2 here] | – | – | – | – | 120 | 2200 | 3700 | 140
22 | CC(c1ccccc1)(c1ccccc1)[S+]([O-])CCc1c(CO)oc2c(OCC(=O)O)cccc12 (stereo not given) | > 10000 | 51 | 1700 | 7900 | – | – | – | –
23 | CC#CCC(C)[C@H](O)/C=C/[C@@H]1[C@H]2c3cccc(CCCC(=O)O)c3O[C@H]2C[C@H]1O (stereo not given in full) [BERAPROST SODIUM] | – | – | – | 7.6 | 5.7 | – | – | –
